Experimental data pooled from the literature.
Each line is one published result; the experiments were not run side by side.
Maoa: Amine oxidase [flavin-containing] A (Maoa, Rattus norvegicus, UniProt P21396)
AMY2: Pancreatic alpha-amylase (AMY2, Sus scrofa, UniProt P00690)
PADI3: Protein-arginine deiminase type-3 (PADI3, Homo sapiens, UniProt Q9ULW8)
KRAS G12C: GTPase KRas (KRAS, Homo sapiens, UniProt P01116, G12C)
GAK: Cyclin-G-associated kinase (GAK, Homo sapiens, UniProt O14976)
Genome polyprotein protease: Genome polyprotein, protease (Hepatitis C virus genotype 1b, UniProt Q9WMX2)
EIF2AK3: Eukaryotic translation initiation factor 2-alpha kinase 3 (EIF2AK3, Homo sapiens, UniProt Q9NZJ5)

COc1ccc(CN)cc1  Km (Maoa; enzyme activity, substrate; pH 7.5): 80 µM
Cc1noc(NS(=O)(=O)c2ccc(N=NN(O)c3ccccc3)cc2)c1C  inhibition (AMY2; enzyme activity, inhibitor; 240 µg/mL): 63.2%
N=C(CCl)NCCC[C@H](NC(=O)c1ccccc1)c1nn[nH]n1  kinact/KI (PADI3; enzyme activity, inhibitor): 49.6 M⁻¹ s⁻¹
C=CC(=O)N1CCN(c2cccc(-c3noc([C@@]4(C)CCCc5sc(N)c(C#N)c54)n3)c2)CC1  kinact (KRAS G12C; cell-free assay, inhibitor): 8.33e-05 s⁻¹
Cc1cccc(N(O)N=Nc2ccc(S(=O)(=O)Nc3nccs3)cc2)c1  inhibition (AMY2; enzyme activity, inhibitor; 60 µg/mL): 21.1%
NCc1ccc(F)cc1  Km (Maoa; enzyme activity, substrate; pH 7.5): 174 µM
Cc1ccc(C(=O)Nc2ccc(CN3CCN(C)CC3)c(C(F)(F)F)c2)cc1C#Cc1cnc2cccnn12  remaining activity (Receptor-interacting serine/threonine-protein kinase 1 (RIPK1, Homo sapiens, UniProt Q13546); enzyme activity, inhibitor; 23.5 nM): 86%
N=C(CF)NCCC[C@H](NC(=O)c1ccc(-c2ccccc2)cc1)c1nn[nH]n1  kinact/KI (PADI3; enzyme activity, inhibitor): 5.08 M⁻¹ s⁻¹
COc1cc2nccc(Nc3cccc(C(C)=O)c3)c2cc1OC  ΔTm (GAK; thermal stability, DSF; 10 µM): 1.3 °C
CCCOc1ccc(OC)c(F)c1C(=O)c1ccc(C(=O)N[C@@H]2CNC[C@H]2NC(=O)c2ccc3[nH]ncc3c2)cc1  remaining activity (Serine/threonine-protein kinase MRCK beta (CDC42BPB, Homo sapiens, UniProt Q9Y5S2); enzyme activity, inhibitor; 0.5 µM): 9%
CCN(O)N=Nc1ccc(S(=O)(=O)Nc2cc(C)on2)cc1  inhibition (AMY2; enzyme activity, inhibitor; 120 µg/mL): 42.1%
CC(C)(C)n1nnc([C@H](CCCNC(=N)CF)NC(=O)c2ccccc2)n1  kinact/KI (PADI3; enzyme activity, inhibitor): 8.67 M⁻¹ s⁻¹
N#Cc1ccccc1Nc1ccnc2ccc(C(F)(F)F)cc12  ΔTm (GAK; thermal stability, DSF; 10 µM): 0.6 °C
CCCN(O)N=Nc1ccc(S(=O)(=O)Nc2cc(C)on2)cc1  inhibition (AMY2; enzyme activity, inhibitor; 60 µg/mL): 21.1%
COc1cc(Nc2ccnc3ccccc23)cc(OC)c1OC  ΔTm (GAK; thermal stability, DSF; 10 µM): 4.4 °C
N=C(CF)NCCC[C@H](NC(=O)c1ccccc1)c1nn[nH]n1  kinact/KI (PADI3; enzyme activity, inhibitor): 7.25 M⁻¹ s⁻¹
Nc1ncnc2occ(-c3ccc(NC(=O)Nc4cc(C(F)(F)F)ccc4F)cc3)c12  remaining signal (GAK; cell-free assay, inhibitor; 20 µM): 41%
CN1CCC2(CC1)NC(=O)c1c(c3ccc(Cl)c(Cl)c3n1C)C2C#N (racemic)  ΔTm (Serine/threonine-protein kinase DCLK1 (DCLK1, Homo sapiens, UniProt O15075); thermal stability, DSF; 10 µM): -0.1 °C
Cc1cccc(N(O)N=Nc2ccc(S(=O)(=O)Nc3onc(C)c3C)cc2)c1  inhibition (AMY2; enzyme activity, inhibitor; 120 µg/mL): 31.6%
C=CC(=O)Nc1ccc(-c2noc([C@@]3(C)CCCc4sc(N)c(C#N)c43)n2)cc1  kinact (KRAS G12C; cell-free assay): 0.00011 s⁻¹
C[C@H]1O[C@H](O[C@H]2[C@H](O)[C@@H](O)[C@@H](O[C@H]3[C@H](O)[C@@H](O)C(O)O[C@@H]3CO)O[C@@H]2CO)[C@H](O)[C@@H](O)[C@@H]1N[C@H]1C=C(CO)[C@@H](O)[C@H](O)[C@H]1O (stereo partly drawn)  inhibition (AMY2; enzyme activity, inhibitor; 10 µg/mL): 23.1%
NC(=O)[C@H](CCCN=C(N)N)NC(=O)c1ccccc1  Km (PADI3; enzyme activity, substrate): 13900 µM
CCCN(O)N=Nc1ccc(S(=O)(=O)Nc2onc(C)c2C)cc1  inhibition (AMY2; enzyme activity, inhibitor; 20 µg/mL): 26.3%
O=c1oc2c(O)c(O)cc3c(=O)oc4c(O)c(O)cc1c4c23  IC90 (Genome polyprotein protease; enzyme activity, inhibitor, fluorescence): < 10000 nM
FC(F)(F)c1ccc2nccc(Nc3cccc(Br)c3)c2c1  ΔTm (GAK; thermal stability, DSF; 10 µM): 3.8 °C
COc1cc(C=Cc2cc(-c3ccccc3)nc(O)n2)ccc1O  inhibition (AMY2; enzyme activity, inhibitor, absorbance; 5 µg/mL): 76.3%
CC(C)(C)n1nnc([C@H](CCCNC(=N)CCl)NC(=O)c2ccccc2)n1  kinact/KI (PADI3; enzyme activity, inhibitor): 7.67 M⁻¹ s⁻¹
COc1cc(Nc2ccnc3cc(C#N)ccc23)cc(OC)c1OC  ΔTm (GAK; thermal stability, DSF; 10 µM): 5.3 °C
FC(F)(F)Oc1cccc(-c2cnc3ccc(-c4ccncc4)nn23)c1  activity vs control (EIF2AK3; enzyme activity, inhibitor, radiometric; 5 µM): 67%
N=C(CCl)NCCC[C@H](NC(=O)c1ccccc1C(=O)O)c1nn[nH]n1  kinact/KI (PADI3; enzyme activity, inhibitor): 207 M⁻¹ s⁻¹
O=C1O[C@H]2[C@@H]3OC(=O)c4cc(O)c(O)c(O)c4-c4c(O)c(O)c5oc(=O)c6c(c(O)c(O)c7oc(=O)c4c5c76)-c4c(cc(O)c(O)c4O)C(=O)OC[C@H]3OC(O)[C@@H]2OC(=O)c2cc(O)c(O)c(O)c2-c2c1cc(O)c(O)c2O (mixture of isomers)  IC90 (Genome polyprotein protease; enzyme activity, inhibitor, fluorescence): ~2500 nM
COc1cc(Nc2ncnc3ccc(C(F)(F)F)cc23)cc(OC)c1  ΔTm (GAK; thermal stability, DSF; 10 µM): 0.7 °C
C=CC(=O)Nc1cccc(-c2noc([C@@]3(C)CCCc4sc(N)c(C#N)c43)n2)c1  kinact (KRAS G12C; cell-free assay): 0.000185 s⁻¹
COc1cc(Nc2cnc(C#N)c(O[C@H](C)CN(C)C)n2)ncc1-c1cnn(C)c1  remaining activity (EIF2AK3; enzyme activity, inhibitor, radiometric; 10 µM): 93%
COc1ccc(Nc2ncnc3ccc(C(F)(F)F)cc23)cc1  ΔTm (GAK; thermal stability, DSF; 10 µM): 0.3 °C
COc1cc(C=CC(=O)CC(c2ccc([N+](=O)[O-])cc2)n2ccnc2)ccc1O (stereo not drawn)  inhibition (AMY2; enzyme activity, inhibitor, absorbance; 1.25 µg/mL): 52.7%
Cc1ccc(N(O)N=Nc2ccc(S(=O)(=O)Nc3cc(C)on3)cc2)cc1  inhibition (AMY2; enzyme activity, inhibitor; 60 µg/mL): 26.3%
COc1cc(C=Cc2cc(-c3ccc(N(C)C)cc3)nc(O)n2)ccc1O  inhibition (AMY2; enzyme activity, inhibitor, absorbance; 10 µg/mL): 82.6%
CS(=O)(=O)c1cccc(Nc2ccnc3ccc(C(F)(F)F)cc23)c1  ΔTm (GAK; thermal stability, DSF; 10 µM): 0.3 °C
